In ChEMBL document CHEMBL2440006, “Mastering tricyclic ring systems for desirable functional cannabinoid activity” (Eur J Med Chem, 2013):
Active and inactive are the calls of the source. No cut-off for these calls is given here.

Molecular target: Cannabinoid receptor 1 (Homo sapiens) (UniProt P21554)
Assay: Agonist activity at human recombinant CB1 receptor expressed in CHO cells after 1 hr by [35S]GTPgammaS binding assay relative to CP55940
Type: functional, cell-based
Conditions: not given
In short: (§1)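 Membranes from CHO cells expressing hCB1 or hCB2, preincubated at least 15 min on ice with 30 μM GDP solution. GTP-γ-[35S] with WGA-PVT SPA beads. Eight concentrations, 0.001–10 μM, in duplicate. Incubated 1 h at room temperature, centrifuged, then a further 1 h before counting. […] Mean of two determinations.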

Sequence of Cannabinoid receptor 1 (Homo sapiens) (P21554 whole entry): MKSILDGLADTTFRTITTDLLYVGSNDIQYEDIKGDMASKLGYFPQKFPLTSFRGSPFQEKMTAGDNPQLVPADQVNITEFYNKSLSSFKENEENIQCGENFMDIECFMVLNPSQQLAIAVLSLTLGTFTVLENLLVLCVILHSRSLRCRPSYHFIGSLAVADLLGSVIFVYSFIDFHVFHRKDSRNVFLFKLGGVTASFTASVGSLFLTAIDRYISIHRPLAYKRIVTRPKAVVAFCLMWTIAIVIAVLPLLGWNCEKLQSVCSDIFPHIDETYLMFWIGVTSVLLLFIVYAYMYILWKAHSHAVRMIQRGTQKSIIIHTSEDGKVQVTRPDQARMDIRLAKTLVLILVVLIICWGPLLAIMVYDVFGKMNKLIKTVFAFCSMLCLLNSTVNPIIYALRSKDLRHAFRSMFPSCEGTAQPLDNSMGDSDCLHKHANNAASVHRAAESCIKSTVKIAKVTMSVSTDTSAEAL

Compound | Emax [%]
CCCCCn1c2ccccc2c2cc(C(=O)N3CCCCC3)ccc21 | 73.6

Molecular target: T1, Cannabinoid receptor 2 (Homo sapiens, UniProt P34972)
Assay: Partial agonist activity at human recombinant CB2 receptor expressed in CHO cells after 1 hr by [35S]GTPgammaS binding assay relative to CP55940
Type: functional, cell-based
Conditions: not given
In short: as §1

T1 sequence (P34972 whole entry): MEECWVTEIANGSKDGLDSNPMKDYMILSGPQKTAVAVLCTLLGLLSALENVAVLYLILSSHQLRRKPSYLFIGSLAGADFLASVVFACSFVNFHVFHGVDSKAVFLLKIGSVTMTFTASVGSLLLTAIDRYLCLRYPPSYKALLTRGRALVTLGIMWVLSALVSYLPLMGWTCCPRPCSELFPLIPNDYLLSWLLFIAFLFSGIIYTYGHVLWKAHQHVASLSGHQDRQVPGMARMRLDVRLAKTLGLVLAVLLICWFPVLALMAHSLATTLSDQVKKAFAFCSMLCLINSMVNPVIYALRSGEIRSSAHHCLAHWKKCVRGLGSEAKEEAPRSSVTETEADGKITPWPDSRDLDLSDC

Compound | Emax [%]
CCCCCn1c2ccccc2c2cc(C(=O)N3CCCCC3)ccc21 | 30.8

System: not listed separately
Assay: Selectivity ratio of Ki for rat CB1 receptor to Ki for human CB2 receptor
Conditions: not given

Compound | Ratio Ki
CCCCn1c2ccccc2c2cc(C(=O)N3CCCCC3)ccc21 | 0.24
CCCCCn1c2ccccc2c2cc(C(=O)c3ccccc3)ccc21 | 2.88
O=C(c1ccc2c(c1)c1ccccc1n2Cc1cccnc1)N1CCCCC1 | 1.71
CCCCCn1c2ccccc2c2cc(C(=O)NN3CCCCC3)ncc21 | 2.07
COCCCn1c2ccccc2c2cc(C(=O)N3CCCCC3)ccc21 | 8.88
CCCCCn1c2ccccc2c2cc(C(=O)N3CCOCC3)ccc21 | 0.71
CCCCCn1c2ccccc2c2cc(C(=O)N3CCNCC3)ccc21 | 0.1
CCCCCn1c2ccccc2c2cc(C(=O)OCc3ccncc3)ccc21 | 0.08
CCCCCCCn1c2ccccc2c2cc(C(=O)N3CCCCC3)ccc21 | 1.14
CCCCCn1c2ccccc2c2cc(C(=S)N3CCCCC3)ccc21 | 0.82
O=C(c1ccc2c(c1)c1ccccc1n2CCCl)N1CCCCC1 | 4.55
O=C(c1ccc2c(c1)c1ccccc1n2CC1CCOCC1)N1CCCCC1 | 0.98
CCCCCn1c2ccccc2c2cc(C(=O)OCC)ncc21 | 1.36
CCCCCn1c2ccc(C(=O)N3CCCCC3)cc2c2ccc(OC)cc21 | 1.71
CCCCCn1c2ccccc2c2cc(C(=O)CN3CCS(=O)(=O)CC3)ccc21 | 1.34
CCCn1c2ccccc2c2cc(C(=O)N3CCCCC3)ccc21 | 1.15
CCCCCn1c2ccccc2c2cc(CN3CCN(C)CC3)ccc21 | 0.33
CCOC(=O)CCn1c2ccccc2c2cc(C(=O)N3CCCCC3)ccc21 | 3.79
CCCCCn1c2ccccc2c2cc(C(=O)N3CCCCC3)ccc21 | 1.05
O=C(OCCCn1c2ccccc2c2cc(C(=O)N3CCCCC3)ccc21)N1CCS(=O)(=O)CC1 | 30.9
O=C(c1ccc2c(c1)c1ccccc1n2Cc1ccccn1)N1CCCCC1 | 1.87
O=C(c1ccc2c(c1)c1ccccc1n2CCCN1CCS(=O)(=O)CC1)N1CCCCC1 | 9.54
CN(C)CCCn1c2ccccc2c2cc(C(=O)N3CCCCC3)ccc21 | 5.92
CCCCCn1c2ccccc2c2cc(C(=O)CN3CCCCC3)ccc21 | 3.05
O=C(c1ccc2c(c1)c1ccccc1n2CCCCl)N1CCCCC1 | 1.4

Molecular target: T1, Cannabinoid receptor 2
Assay: Displacement of [3H]-CP55940 from human CB2 receptor expressed in HEK293 cells after 1.5 hrs by microbeta liquid scintillation counting analysis
Type: cell-based
Conditions: read-out: Ki
In short: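 Membranes from rat brain homogenate (CB1) or HEK293 cells expressing human CB2. GF/B filtration, then scintillation counting. IC50 by three-parameter logistic fit, Ki by Cheng-Prusoff. Three experiments in triplicate.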

Compound | Ki [nM]
CCCCn1c2ccccc2c2cc(C(=O)N3CCCCC3)ccc21 | 264
CCCCCn1c2ccccc2c2cc(C(=O)c3ccccc3)ccc21 | 101
O=C(c1ccc2c(c1)c1ccccc1n2Cc1cccnc1)N1CCCCC1 | 600
CCCCCn1c2ccccc2c2cc(C(=O)NN3CCCCC3)ncc21 | 171
COCCCn1c2ccccc2c2cc(C(=O)N3CCCCC3)ccc21 | 83
CCCCCn1c2ccccc2c2cc(C(=O)N3CCOCC3)ccc21 | 84.5
CCCCCn1c2ccccc2c2cc(C(=O)OCc3ccncc3)ccc21 | 1390
CCCCCCCn1c2ccccc2c2cc(C(=O)N3CCCCC3)ccc21 | 827
CCCCCn1c2ccccc2c2cc(C(=S)N3CCCCC3)ccc21 | 49.6
O=C(c1ccc2c(c1)c1ccccc1n2CCCl)N1CCCCC1 | 519
O=C(c1ccc2c(c1)c1ccccc1n2CC1CCOCC1)N1CCCCC1 | 20
CCCCCn1c2ccccc2c2cc(C(=O)OCC)ncc21 | 1370
CCCCCn1c2ccccc2c2cc(C(=O)CN3CCS(=O)(=O)CC3)ccc21 | 502
CCCn1c2ccccc2c2cc(C(=O)N3CCCCC3)ccc21 | 521
CCCCCn1c2ccccc2c2cc(CN3CCN(C)CC3)ccc21 | 740
CCOC(=O)CCn1c2ccccc2c2cc(C(=O)N3CCCCC3)ccc21 | 1310
CCCCCn1c2ccccc2c2cc(C(=O)N3CCCCC3)ccc21 | 73
O=C(OCCCn1c2ccccc2c2cc(C(=O)N3CCCCC3)ccc21)N1CCS(=O)(=O)CC1 | 73
O=C(c1ccc2c(c1)c1ccccc1n2Cc1ccccn1)N1CCCCC1 | 215
O=C(c1ccc2c(c1)c1ccccc1n2CCCN1CCS(=O)(=O)CC1)N1CCCCC1 | 249
CN(C)CCCn1c2ccccc2c2cc(C(=O)N3CCCCC3)ccc21 | 403
CCCCCn1c2ccccc2c2cc(C(=O)CN3CCCCC3)ccc21 | 1090
O=C(c1ccc2c(c1)c1ccccc1n2CCCCl)N1CCCCC1 | 88

Molecular target: Cannabinoid receptor 1 (Homo sapiens) (UniProt P21554)
Assay: Induction of human CB1 receptor internalization expressed in HEK293 cells at 10 uM relative to CP55940
Type: cell-based
Conditions: not given
In short: (§2)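 Cells stably expressing human CB1 or human CB2 receptors, exposed to test compound alone. […] Mean of two determinations.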

Compound | Activity [%]
CCCCn1c2ccccc2c2cc(C(=O)N3CCCCC3)ccc21 | 84.8
CCCCCn1c2ccccc2c2cc(C(=O)c3ccccc3)ccc21 | 77
COCCCn1c2ccccc2c2cc(C(=O)N3CCCCC3)ccc21 | 63.2
CCCCCn1c2ccccc2c2cc(C(=O)N3CCOCC3)ccc21 | 115
CCCCCn1c2ccccc2c2cc(C(=S)N3CCCCC3)ccc21 | 124
O=C(c1ccc2c(c1)c1ccccc1n2CC1CCOCC1)N1CCCCC1 | 142
CCCCCn1c2ccc(C(=O)N3CCCCC3)cc2c2ccc(OC)cc21 | 33.4
CCCCCn1c2ccccc2c2cc(C(=O)N3CCCCC3)ccc21 | 140
O=C(OCCCn1c2ccccc2c2cc(C(=O)N3CCCCC3)ccc21)N1CCS(=O)(=O)CC1 | 65.6
CCCCCn1c2ccccc2c2cc(C(=O)CN3CCCCC3)ccc21 | -20.4
O=C(c1ccc2c(c1)c1ccccc1n2CCCCl)N1CCCCC1 | 106

Molecular target: T1, Cannabinoid receptor 2
Assay: Reduction of CP55940-induced human CB2 receptor internalization expressed in HEK293 cells at 3 uM relative to control
Type: cell-based
Design: scale not given: the % may be the effect or the level left
Conditions: not given

Compound | Activity
CCCCCn1c2ccccc2c2cc(C(=O)c3ccccc3)ccc21 | > 50%
CCCCCn1c2ccc(C(=O)N3CCCCC3)cc2c2ccc(OC)cc21 | Active

Molecular target: T1, Cannabinoid receptor 2
Assay: Induction of human CB2 receptor internalization expressed in HEK293 cells at 10 uM relative to CP55940
Type: cell-based
Conditions: not given
In short: as §2

Compound | Activity [%]
CCCCn1c2ccccc2c2cc(C(=O)N3CCCCC3)ccc21 | 67.9
CCCCCn1c2ccccc2c2cc(C(=O)c3ccccc3)ccc21 | 39.3
COCCCn1c2ccccc2c2cc(C(=O)N3CCCCC3)ccc21 | 68.1
CCCCCn1c2ccccc2c2cc(C(=O)N3CCOCC3)ccc21 | 78.7
CCCCCn1c2ccccc2c2cc(C(=S)N3CCCCC3)ccc21 | 63
O=C(c1ccc2c(c1)c1ccccc1n2CC1CCOCC1)N1CCCCC1 | 86.2
CCCCCn1c2ccc(C(=O)N3CCCCC3)cc2c2ccc(OC)cc21 | -1.1
CCCCCn1c2ccccc2c2cc(C(=O)N3CCCCC3)ccc21 | 118
O=C(OCCCn1c2ccccc2c2cc(C(=O)N3CCCCC3)ccc21)N1CCS(=O)(=O)CC1 | 27.9
CCCCCn1c2ccccc2c2cc(C(=O)CN3CCCCC3)ccc21 | 103
O=C(c1ccc2c(c1)c1ccccc1n2CCCCl)N1CCCCC1 | 111

Molecular target: Cannabinoid receptor 1 (Rattus norvegicus, UniProt P20272)
Assay: Displacement of [3H]-CP55940 from CB1 receptor in rat brain homogenate after 1.5 hrs by microbeta liquid scintillation counting analysis
Type: tissue-based
Conditions: read-out: Ki
In short: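 Membranes from rat brain homogenate (CB1) or HEK293 cells expressing human CB2. […] GF/B filtration, then scintillation counting. […] IC50 by three-parameter logistic fit, Ki by Cheng-Prusoff. Three experiments in triplicate.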

Sequence of Cannabinoid receptor 1 (P20272 whole entry): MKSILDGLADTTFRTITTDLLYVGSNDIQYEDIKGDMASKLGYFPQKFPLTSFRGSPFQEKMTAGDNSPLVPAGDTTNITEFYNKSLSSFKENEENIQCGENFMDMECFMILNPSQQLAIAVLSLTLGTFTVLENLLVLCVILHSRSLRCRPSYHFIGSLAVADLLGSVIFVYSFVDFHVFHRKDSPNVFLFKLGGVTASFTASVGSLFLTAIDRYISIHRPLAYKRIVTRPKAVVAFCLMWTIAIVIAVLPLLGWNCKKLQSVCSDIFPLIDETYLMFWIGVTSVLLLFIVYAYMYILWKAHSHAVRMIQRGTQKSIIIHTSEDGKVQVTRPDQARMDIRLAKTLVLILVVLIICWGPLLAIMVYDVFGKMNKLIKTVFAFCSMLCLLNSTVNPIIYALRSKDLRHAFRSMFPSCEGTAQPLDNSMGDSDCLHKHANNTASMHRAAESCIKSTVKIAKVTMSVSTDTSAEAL

Compound | Ki [nM]
CCCCn1c2ccccc2c2cc(C(=O)N3CCCCC3)ccc21 | 63
CCCCCn1c2ccccc2c2cc(C(=O)c3ccccc3)ccc21 | 291
O=C(c1ccc2c(c1)c1ccccc1n2Cc1cccnc1)N1CCCCC1 | 1020
CCCCCn1c2ccccc2c2cc(C(=O)NN3CCCCC3)ncc21 | 354
COCCCn1c2ccccc2c2cc(C(=O)N3CCCCC3)ccc21 | 1440
CCCCCn1c2ccccc2c2cc(C(=O)N3CCOCC3)ccc21 | 60
CCCCCn1c2ccccc2c2cc(C(=O)OCc3ccncc3)ccc21 | 108
CCCCCCCn1c2ccccc2c2cc(C(=O)N3CCCCC3)ccc21 | 943
CCCCCn1c2ccccc2c2cc(C(=S)N3CCCCC3)ccc21 | 40.6
O=C(c1ccc2c(c1)c1ccccc1n2CCCl)N1CCCCC1 | 2360
O=C(c1ccc2c(c1)c1ccccc1n2CC1CCOCC1)N1CCCCC1 | 19.5
CCCCCn1c2ccccc2c2cc(C(=O)OCC)ncc21 | 1860
CCCCCn1c2ccccc2c2cc(C(=O)CN3CCS(=O)(=O)CC3)ccc21 | 675
CCCn1c2ccccc2c2cc(C(=O)N3CCCCC3)ccc21 | 600
CCCCCn1c2ccccc2c2cc(CN3CCN(C)CC3)ccc21 | 244
CCOC(=O)CCn1c2ccccc2c2cc(C(=O)N3CCCCC3)ccc21 | 4980
CCCCCn1c2ccccc2c2cc(C(=O)N3CCCCC3)ccc21 | 77
O=C(OCCCn1c2ccccc2c2cc(C(=O)N3CCCCC3)ccc21)N1CCS(=O)(=O)CC1 | 2260
O=C(c1ccc2c(c1)c1ccccc1n2Cc1ccccn1)N1CCCCC1 | 403
O=C(c1ccc2c(c1)c1ccccc1n2CCCN1CCS(=O)(=O)CC1)N1CCCCC1 | 2380
CN(C)CCCn1c2ccccc2c2cc(C(=O)N3CCCCC3)ccc21 | 2390
CCCCCn1c2ccccc2c2cc(C(=O)CN3CCCCC3)ccc21 | 3330
O=C(c1ccc2c(c1)c1ccccc1n2CCCCl)N1CCCCC1 | 124

Molecular target: Cannabinoid receptor 1 (Homo sapiens) (UniProt P21554)
Assay: Partial agonist activity at human recombinant CB1 receptor expressed in CHO cells after 1 hr by [35S]GTPgammaS binding assay relative to CP55940
Type: functional, cell-based
Conditions: not given
In short: as §1

Compound | Emax [%]
CCCCCn1c2ccc(C(=O)N3CCCCC3)cc2c2ccc(OC)cc21 | 30.4

Molecular target: T1, Cannabinoid receptor 2
Assay: Inverse agonist activity at human recombinant CB2 receptor expressed in CHO cells after 1 hr by [35S]GTPgammaS binding assay relative to CP55940
Type: functional, cell-based
Conditions: not given
In short: as §1

Compound | Emax [%]
CCCCCn1c2ccc(C(=O)N3CCCCC3)cc2c2ccc(OC)cc21 | -76.4
